The structures appear in SMILES notation. Active and inactive are the calls of the source. The rule behind the calls is not given here.

Six compounds from ChEMBL document CHEMBL1144558, “Potent anticancer activities of novel aminophenol analogues against various cancer cell lines” (2007) can be followed below.

For assay [1], the system named is MCF7. The experiment in a line: Growth inhibition of human estrogen receptor expressing MCF7 cells at 4 uM after 68 hrs relative to control. Particulars: MCF7, 68 h. The assay is classed as functional. The essentials: (§1)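 Adherent cells trypsinized, seeded at 0.5 × 10^4 cells/ml in RPMI 1640 with 10% FBS (maintenance medium also 10 mM HEPES pH 7.3), 37 °C, 5% CO2. Compound (4 µM) added after 1 day; 68 h exposure. Viable cells by MTT; % net growth = (treated − initial absorbance)/(control − initial absorbance) × 100. Mean of ≥3 (MCF-7 lines) or ≥4 (DU-145, HepG2) measurements.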

Assay [2] has as its system MCF7. The experiment in a line: Growth inhibition of human estrogen receptor deficient adriamycin-resistant MCF7 cells at 4 uM after 68 hrs relative to control. The assay is classed as functional. The following applies: MCF7, 68 h. The essentials: as §1
The test system of assay [3] is HepG2. The experiment in a line: Growth inhibition of human HepG2 cells at 4 uM after 68 hrs relative to control. The assay is classed as functional. The following applies: HepG2, 68 h. The procedure, abridged:
as §1

The test system of assay [4] is DU-145. Kind of assay: Growth inhibition of human DU145 cells at 4 uM after 68 hrs relative to control. It is filed as functional. The following applies: DU-145, 68 h. The essentials:
as §1

In assay [5] the test system is HL-60. The experiment in a line: Growth inhibition of human HL60 cells at 4 uM after 72 hrs relative to control. The assay is classed as functional. Particulars: HL-60, 72 h.
Assay [6] relates to HL-60. Kind of assay: Induction of apoptosis in human HL60 cells assessed as DNA fragmentation at 4 uM after 20 hrs. The assay is classed as functional, cell-based. The essentials: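 Cells at 2 × 10^5 cells/ml in RPMI/10% FBS treated 20 h with 4 µM compound (DMSO control). Washed in PBS pH 7.2, lysed with proteinase K, RNase A and 1% SDS at 37 °C for 30 min, then NaI/isopropanol DNA extraction at 60 °C. DNA run on 2% agarose gel, stained with ethidium bromide, scored for ladder.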

Consider `CC1=C(/C=C/C(C)=C/C=C/C(C)=C/C(=O)Nc2ccc(O)cc2)C(C)(C)CCC1` [FENRETINIDE], for which the inhibition (in general, the relative decrease from the control value, in per cent) at 4 µM in assay [1] worked out at 62%; in assay [2], 60%; in assay [3], 27%; in assay [4], 41%; in assay [5], 55%.
On the same counts, the results for `CCCCCCCCCCCC(=O)Nc1ccc(O)cc1` are 22%, 21%, 22%, 41% and 6%.
For the compound `CCCCCCCCCCNc1ccc(O)cc1`, the inhibition at 4 µM is 57% in assay [1]; 100% in assay [2]; 17% in assay [3]; 66% in assay [4]; 66% in assay [5]. The outcome in assay [6] was Active.
Regarding `CCCCCCCCCCCCNc1ccc(O)cc1`, the inhibition at 4 µM came out at 66% in assay [1]; 100% in assay [2]; 13% in assay [3]; 73% in assay [4]; 72% in assay [5]. The outcome in assay [6] was Active.
Turning to `CCCCCCCCCC(=O)Nc1ccc(O)cc1`, the inhibition at 4 µM in assay [1] was found to be 30%; in assay [2] it was 23%; in assay [3], 26%; in assay [4], 51%; in assay [5] it was 6%.
In the same order, the values of `CC1=C(/C=C/C(C)=C/C=C/C(C)=C/C(=O)O)C(C)(C)CCC1` [TRETINOIN] are 74%, 12%, 13%, 46% and 42%.
